# Data taken from ChEMBL document CHEMBL5058577, “EUbOPEN Chemogenomics Library 2 (Multiplex)” (2022).
# System: HEK-293T
# Assay: Multiplex assay against HEK293T
# Format: toxicity, cell-based
# Settings: human
# In short: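 Live cells carried four stains from seeding: Hoechst33342, BioTracker Green Microtubule Cytoskeleton Dye, MitoTracker Red and Annexin V Alexa Fluor 680. They were imaged on a CQ1 microscope at 37°C and 5% CO2 after compound addition. Using CellPathfinder machine-learning gating, cells were split into Hoechst high-intensity objects or normal cells, normal cells into healthy, pyknosed or fragmented nuclei, and pyknosed cells into mitotic or apoptotic; tubulin, mitochondrial-mass and membrane-permeability phenotypes are per cents of healthy-nucleus cells.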
# [1] = 12 h, 1 µM, compound concentration 1 uM, replicate 1
# [2] = 12 h, 1 µM, compound concentration 1 uM, replicate 2
# [3] = 12 h, 10 µM, compound concentration 10 uM, replicate 1
# [4] = 12 h, 10 µM, compound concentration 10 uM, replicate 2
# [5] = 24 h, 1 µM, compound concentration 1 uM, replicate 1
# [6] = 24 h, 1 µM, compound concentration 1 uM, replicate 2
# [7] = 24 h, 10 µM, compound concentration 10 uM, replicate 1
# [8] = 24 h, 10 µM, compound concentration 10 uM, replicate 2
# [9] = 48 h, 1 µM, compound concentration 1 uM, replicate 1
# [10] = 48 h, 1 µM, compound concentration 1 uM, replicate 2
# [11] = 48 h, 10 µM, compound concentration 10 uM, replicate 1
# [12] = 48 h, 10 µM, compound concentration 10 uM, replicate 2
smiles,measurement,setting,value
COC(c1ccccc1)(c1ccccc1)[C@H](Oc1nc(C)cc(C)n1)C(=O)O [AMBRISENTAN],Population Apoptotic (%),[1],38%
same,Population Fragmented Nuclei (%),[1],7%
same,Population Healthy Nuclei (%),[1],75%
same,Population Hoechst High Intensity Objects (%),[1],6%
same,Population Membrane Permeable-Phenotype (%),[1],0%
same,Population Mitochondria Different-Phenotype (%),[1],53%
same,Population Mitotic Cells (%),[1],61%
same,Population Normal (%),[1],93%
same,Population Pyknosed Nuclei (%),[1],16%
same,Population Tubulin-Different-Phenotype (%),[1],30%
same,Total Cell Count,[1],249
same,Population Healthy Nuclei (%),[2],81%
same,Population Hoechst High Intensity Objects (%),[2],11%
same,Population Mitochondria Different-Phenotype (%),[2],63%
same,Population Normal (%),[2],88%
same,Population Pyknosed Nuclei (%),[2],10%
same,Population Tubulin-Different-Phenotype (%),[2],23%
same,Total Cell Count,[2],326
same,Population Apoptotic (%),[3],33%
same,Population Fragmented Nuclei (%),[3],8%
same,Population Healthy Nuclei (%),[3],76%
same,Population Hoechst High Intensity Objects (%),[3],6%
same,Population Membrane Permeable-Phenotype (%),[3],0%
same,Population Mitochondria Different-Phenotype (%),[3],47%
same,Population Mitotic Cells (%),[3],66%
same,Population Normal (%),[3],93%
same,Population Pyknosed Nuclei (%),[3],15%
same,Population Tubulin-Different-Phenotype (%),[3],23%
same,Total Cell Count,[3],383
same,Population Apoptotic (%),[4],56%
same,Population Fragmented Nuclei (%),[4],5%
same,Population Healthy Nuclei (%),[4],80%
same,Population Hoechst High Intensity Objects (%),[4],13%
same,Population Mitochondria Different-Phenotype (%),[4],57%
same,Population Mitotic Cells (%),[4],43%
same,Population Normal (%),[4],86%
same,Population Pyknosed Nuclei (%),[4],14%
same,Population Tubulin-Different-Phenotype (%),[4],18%
same,Total Cell Count,[4],262
same,Population Apoptotic (%),[5],37%
same,Population Fragmented Nuclei (%),[5],9%
same,Population Healthy Nuclei (%),[5],76%
same,Population Hoechst High Intensity Objects (%),[5],4%
same,Population Membrane Permeable-Phenotype (%),[5],1%
same,Population Mitochondria Different-Phenotype (%),[5],30%
same,Population Mitotic Cells (%),[5],62%
same,Population Normal (%),[5],95%
same,Population Pyknosed Nuclei (%),[5],14%
same,Population Tubulin-Different-Phenotype (%),[5],19%
same,Total Cell Count,[5],313
same,Population Apoptotic (%),[6],43%
same,Population Healthy Nuclei (%),[6],82%
same,Population Hoechst High Intensity Objects (%),[6],7%
same,Population Membrane Permeable-Phenotype (%),[6],0%
same,Population Mitochondria Different-Phenotype (%),[6],39%
same,Population Mitotic Cells (%),[6],56%
same,Population Normal (%),[6],92%
same,Population Pyknosed Nuclei (%),[6],8%
same,Population Tubulin-Different-Phenotype (%),[6],16%
same,Total Cell Count,[6],404
same,Population Apoptotic (%),[7],30%
same,Population Fragmented Nuclei (%),[7],10%
same,Population Healthy Nuclei (%),[7],73%
same,Population Hoechst High Intensity Objects (%),[7],4%
same,Population Membrane Permeable-Phenotype (%),[7],0%
same,Population Mitochondria Different-Phenotype (%),[7],34%
same,Population Mitotic Cells (%),[7],69%
same,Population Normal (%),[7],95%
same,Population Pyknosed Nuclei (%),[7],15%
same,Population Tubulin-Different-Phenotype (%),[7],18%
same,Total Cell Count,[7],441
same,Population Apoptotic (%),[8],44%
same,Population Fragmented Nuclei (%),[8],8%
same,Population Healthy Nuclei (%),[8],78%
same,Population Hoechst High Intensity Objects (%),[8],12%
same,Population Mitochondria Different-Phenotype (%),[8],41%
same,Population Mitotic Cells (%),[8],55%
same,Population Normal (%),[8],87%
same,Population Pyknosed Nuclei (%),[8],12%
same,Population Tubulin-Different-Phenotype (%),[8],17%
same,Total Cell Count,[8],318
same,Population Apoptotic (%),[9],27%
same,Population Fragmented Nuclei (%),[9],17%
same,Population Healthy Nuclei (%),[9],72%
same,Population Hoechst High Intensity Objects (%),[9],2%
same,Population Membrane Permeable-Phenotype (%),[9],3%
same,Population Mitochondria Different-Phenotype (%),[9],22%
same,Population Mitotic Cells (%),[9],72%
same,Population Normal (%),[9],97%
same,Population Pyknosed Nuclei (%),[9],10%
same,Population Tubulin-Different-Phenotype (%),[9],13%
same,Total Cell Count,[9],600
same,Population Apoptotic (%),[10],40%
same,Population Fragmented Nuclei (%),[10],12%
same,Population Healthy Nuclei (%),[10],80%
same,Population Hoechst High Intensity Objects (%),[10],3%
same,Population Membrane Permeable-Phenotype (%),[10],0%
same,Population Mitochondria Different-Phenotype (%),[10],23%
same,Population Mitotic Cells (%),[10],59%
same,Population Normal (%),[10],96%
same,Population Pyknosed Nuclei (%),[10],7%
same,Population Tubulin-Different-Phenotype (%),[10],10%
same,Total Cell Count,[10],605
same,Population Apoptotic (%),[11],26%
same,Population Fragmented Nuclei (%),[11],14%
same,Population Healthy Nuclei (%),[11],77%
same,Population Hoechst High Intensity Objects (%),[11],2%
same,Population Membrane Permeable-Phenotype (%),[11],1%
same,Population Mitochondria Different-Phenotype (%),[11],18%
same,Population Mitotic Cells (%),[11],73%
same,Population Normal (%),[11],97%
same,Population Pyknosed Nuclei (%),[11],8%
same,Population Tubulin-Different-Phenotype (%),[11],13%
same,Total Cell Count,[11],711
same,Population Apoptotic (%),[12],53%
same,Population Healthy Nuclei (%),[12],79%
same,Population Hoechst High Intensity Objects (%),[12],7%
same,Population Membrane Permeable-Phenotype (%),[12],0%
same,Population Mitochondria Different-Phenotype (%),[12],27%
same,Population Mitotic Cells (%),[12],46%
same,Population Normal (%),[12],92%
same,Population Pyknosed Nuclei (%),[12],5%
same,Population Tubulin-Different-Phenotype (%),[12],15%
same,Total Cell Count,[12],480
